ChEMBL document CHEMBL3393001, “Flavonoids as noncompetitive inhibitors of Dengue virus NS2B-NS3 protease: inhibition kinetics and docking studies” (Bioorg Med Chem, 2015)
Converted amounts (≈) assume the structure as drawn.

What was measured:
[1] = system: dengue virus type 2; test: Antiviral activity against dengue virus 2 infected in african green monkey Vero cells assessed as reduction in viral replication dosed after adsorption with 200 FFU of virus for 1 hour by foci forming unit reduction assay; assay type: functional, organism-based
[2] = Inhibition of dengue virus 2 NS2B-NS3 serine protease assessed as reduction in hydrolysis of Boc-Gly-Arg-Arg-7-amino-4-methylcumarin substrate; parameters: species or system dengue virus type 2
[3] = Inhibition of dengue virus 2 NS2B-NS3 serine protease assessed as reduction in hydrolysis of Boc-Gly-Arg-Arg-7-amino-4-methylcumarin substrate by Dixon plot; parameters: species or system dengue virus type 2
In short: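 Recombinant DENV2 NS2B-NS3 at 47.63 nM in 200 mM Tris-HCl pH 9.5, 6 mM NaCl, 30% glycerol. Boc-Gly-Arg-Arg-AMC at 25–200 µM with inhibitor fixed at 10–32 µM; AMC release read at ex 380/em 460 nm. Analysed by Lineweaver-Burk and Dixon plots, with Ki = Kiapp/(1+[S]/Km), [S] […] Mean of three independent assays.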

[4] = Inhibition of dengue virus 3 NS2B-NS3 serine protease assessed as reduction in hydrolysis of Boc-Gly-Arg-Arg-7-amino-4-methylcumarin substrate; parameters: species or system dengue virus type 3
In short: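 Recombinant DENV3 NS2B-NS3 (50 nM) was run in 50 mM Tris HCl pH 9.0 with 1 mM CHAPS and 100 substrate. Compounds in DMSO were screened at 50 final, with IC50 from serial dilutions over 0.5–200. Three independent determinations in duplicate; background-corrected 2-parameter fit (lower limit 0, upper 100).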

[5] = Inhibition of dengue virus 3 NS2B-NS3 serine protease assessed as reduction in hydrolysis of Boc-Gly-Arg-Arg-7-amino-4-methylcumarin substrate by Dixon plot; parameters: species or system dengue virus type 3
[6] = Non-competitive inhibition of dengue virus 2 NS2B-NS3 serine protease assessed as reduction in hydrolysis of Boc-Gly-Arg-Arg-7-amino-4-methylcumarin substrate by Lineweaver-Burk plot and Dixon plot; parameters: species or system dengue virus type 2
[7] = Binding affinity to NT-647-NHS fluorescent dye-labeled dengue virus 3 NS2B-NS3 serine protease incubated for 10 mins by microscale thermophoresis method; parameters: species or system dengue virus type 3
In short: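 Recombinant DENV3 NS2B-NS3, dye-labeled, mixed 1:1 with ligand dilutions to a final 25 nM protein and 0.06–1000 µM ligand. Buffer: 50 mM Tris-HCl pH 9.0, 1 mM CHAPS, plus 10% DMSO and 0.05% Tween 20 on the ligand side only. After 10 min, capillary thermophoresis was measured. KD came from data fitting, mean of three independent assays.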

| IC50 [1] [mg/L] | IC50 [2] [µM] | IC50 [4] [µM] | Structure (SMILES) | Ki [3] [µM] | Ki [5] [µM] | Ki [6] [µM] | Kd [7] [µM] |
| --- | --- | --- | --- | --- | --- | --- | --- |
| 6.46 (≈ 23.9 µM) |  |  | O=c1cc(-c2ccccc2)oc2cc(O)c(O)c(O)c12 [BAICALEIN] |  |  |  |  |
| 55 (≈ 192 µM) |  |  | O=c1c(O)c(-c2ccc(O)c(O)c2)oc2cc(O)ccc12 [FISETIN] |  |  |  |  |
|  | 44 | 42.4 | O=c1c(O[C@@H]2O[C@H](CO)[C@@H](O)[C@H](O)[C@H]2O)c(-c2ccc(O)c(O)c2)oc2cc(O)cc(O)c12 [ISOQUERCETIN] | 25.9 | 37.1 |  |  |
|  | 37.8 | 27.7 | O=c1c(O)c(-c2ccc(O)cc2)oc2cc(O)cc(O)c12 [KAEMPFEROL] | 22.3 | 24.2 |  |  |
|  | 22.3 | 29.3 | O=c1c(O)c(-c2cc(O)c(O)c(O)c2)oc2cc(O)cc(O)c12 [MYRICETIN] |  | 25.7 | 4.7 |  |

| Structure (SMILES) | IC50 [1] [mg/L] | IC50 [2] [µM] | IC50 [4] [µM] | Ki [3] [µM] | Ki [5] [µM] | Ki [6] [µM] | Kd [7] [µM] |
| --- | --- | --- | --- | --- | --- | --- | --- |
| O.O=c1c(O)c(-c2ccc(O)c(O)c2)oc2cc(O)cc(O)c12 [QUERCETIN DIHYDRATE] | 35.7 | 35.2 | 22.7 | 20.7 | 19.9 |  | 20 |
| C[C@@H]1O[C@@H](Oc2c(-c3ccc(O)c(O)c3)oc3cc(O)cc(O)c3c2=O)[C@H](O)[C@H](O)[C@H]1O [QUERCITRIN] |  | 43.6 | 32 | 25.7 | 28 |  |  |
